An excerpt weighted towards active compounds, which were near 2% of everything screened.
FLuc inhib CS: Photinus pyralis luciferase inhibition counter-screen | 200,000 tested, 1.5% active | P08659 | ATPLite firefly luciferase biochemical luminescence, 10 min | inhibition, % at 10 µM;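 active means inhibition above about 50% when tested at 10 µM, limit read from the data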
Target sequence (P08659 whole entry, looked up): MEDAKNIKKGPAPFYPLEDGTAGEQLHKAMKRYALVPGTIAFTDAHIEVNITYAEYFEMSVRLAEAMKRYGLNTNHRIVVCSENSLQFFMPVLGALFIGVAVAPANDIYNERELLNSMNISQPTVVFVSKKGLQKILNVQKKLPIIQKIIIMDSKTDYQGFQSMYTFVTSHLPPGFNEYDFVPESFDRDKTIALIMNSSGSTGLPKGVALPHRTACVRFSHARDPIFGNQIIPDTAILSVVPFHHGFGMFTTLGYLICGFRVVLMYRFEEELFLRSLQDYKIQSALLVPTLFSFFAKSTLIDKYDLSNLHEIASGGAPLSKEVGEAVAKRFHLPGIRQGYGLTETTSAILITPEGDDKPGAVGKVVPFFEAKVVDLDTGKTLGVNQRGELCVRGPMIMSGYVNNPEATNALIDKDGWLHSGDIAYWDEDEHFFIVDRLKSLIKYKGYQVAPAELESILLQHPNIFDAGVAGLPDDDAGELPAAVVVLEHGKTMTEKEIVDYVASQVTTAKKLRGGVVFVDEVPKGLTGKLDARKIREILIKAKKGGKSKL
FLuc stim CS: firefly luciferase counter-screen for stimulation assays | activation factor at 10 µM | ATPlite luciferase biochemical, luminescence, 10 min; 0 = ATP-free wells, 1 = DMSO control | 200,000 tested, under 10 active;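 active means luciferase activation factor, scaled between plate controls, of at least 2 with compound at 10 µM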
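System: cell-free luciferase reagent; medium: PBS as buffer for the ATP substrate; doses: test compounds dosed from 2 mM stocks in 100% DMSO; incubation: 10 min, room temperature; measured by: luminescence from luciferase reaction; read-out: luciferase activation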
PPC-1+TRAIL kill: PPC-1 cancer cell killing with TRAIL present; PPC-1 cells + TRAIL, ATPLite viability luminescence; cell killing (% activity), % at 4 µM or 5 µM; 220,000 tested, 0.41% active;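 active means cell killing above 50% in the first pass at 4 µM, then a duplicate retest at 5 µM averaging 50% or more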;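 further: plate controls were cells with TRAIL plus DMSO for no effect and medium-only wells lacking cells for full effect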
C8 TRAIL sens: caspase-8 TRAIL sensitization | inhibition (viability loss, TRAIL sensitization), % at 10 µM | NB7+C8 cells + TRAIL, ATPlite viability luminescence | 360,000 tested, 1% active;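 active means compounds causing at least 50% loss of cell viability in the single-dose screen, relative to plate controls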
HSP90 refold inh: blocks HSP90-mediated luciferase refolding in reticulocyte lysate; Rabbit reticulocyte lysate, luciferase refolding luminescence, 3 h; inhibition, % at 5.6 µM; 290,000 tested, 0.91% active; AID 1789;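 active means inhibition above the screen-wide mean plus 3 SD, computed separately per campaign, cut at about 16% in these data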;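 further: 0% = DMSO wells and 100% = 60 µM geldanamycin wells; inhibitors lower the luminescence because luciferase stays unfolded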
An asterisk follows results filed as active.

Screening CCCC(=O)Nc1ccc(-c2csc(N/N=C\c3ccncc3)n2)cc1 returned PPC-1+TRAIL kill 15.0, C8 TRAIL sens 71.0* and HSP90 refold inh -0.4.
Screening CC(C)NC(=O)C1(C)CCN1C(=O)c1cccc(F)c1 (stereo not drawn) returned C8 TRAIL sens -15.7.
For Cc1cccc(CN(C)C[C@H]2OCc3cnnn3CCCC(=O)N([C@@H](C)CO)C[C@@H]2C)c1 the results were C8 TRAIL sens -7.8.
`CCOC(=O)Cc1cc(=O)n2[nH]c(-c3ccc(Cl)cc3)cc2n1` gave FLuc inhib CS 56.9*, FLuc stim CS 0.4, PPC-1+TRAIL kill 16.8, C8 TRAIL sens 9.6 and HSP90 refold inh 5.1.
For COc1ccc2c(c1)CSC(c1ccccc1)C2=O (stereo not drawn) the results were C8 TRAIL sens 0.1.
`Cc1ccc(-c2cc(=O)c3ccccc3[nH]2)cc1` gave FLuc inhib CS 28.0, FLuc stim CS 0.7, PPC-1+TRAIL kill 22.5, C8 TRAIL sens 35.0 and HSP90 refold inh 4.2.
`O=C(Nc1ccccc1-c1ccccc1)c1ccc(Cl)c([N+](=O)[O-])c1` gave FLuc inhib CS -8.3, FLuc stim CS 1.1, PPC-1+TRAIL kill 94.0*, C8 TRAIL sens -4.8 and HSP90 refold inh 2.1.
For CCc1ccc(OCC(=O)O/N=C(\N)c2ccccn2)cc1 the results were PPC-1+TRAIL kill 0.5, C8 TRAIL sens 15.3 and HSP90 refold inh 6.5.
`Cc1cccc(/C(N)=N/OC(=O)c2cccnc2)c1` gave FLuc inhib CS 64.5*, FLuc stim CS 0.4, PPC-1+TRAIL kill 20.7, C8 TRAIL sens 2.9 and HSP90 refold inh 4.6.
For O=Cc1s/c(=N\S(=O)(=O)c2ccccc2)n(CCCCl)c1Cl the results were FLuc inhib CS -5.6, FLuc stim CS 1.1, PPC-1+TRAIL kill 26.5, C8 TRAIL sens 60.6* and HSP90 refold inh -2.6.
CCN(CC)S(=O)(=O)c1cccc(C(=O)OC2CC(C)OC2=O)c1 (stereo not drawn) was read as C8 TRAIL sens -3.6 and HSP90 refold inh 16.5*.
For O=C1c2cccc3c([N+](=O)[O-])ccc(c23)C(=O)N1c1nccs1 the results were FLuc inhib CS -6.0, FLuc stim CS 1.1, PPC-1+TRAIL kill -5.2, C8 TRAIL sens 53.0* and HSP90 refold inh 3.8.
Screening N/C(=N\OC(=O)c1ccccc1)c1ccn[nH]1 returned C8 TRAIL sens 56.2* and HSP90 refold inh 6.1.
CN(Cc1ccccc1)C(=O)c1[nH]cnc1C(=O)Nc1ccccc1F was read as C8 TRAIL sens -0.8.
O=C(Nc1c(F)c(F)c(F)c(F)c1F)C1CCCCC1 was read as FLuc inhib CS -6.9, FLuc stim CS 1.1, PPC-1+TRAIL kill 6.0, C8 TRAIL sens -17.8 and HSP90 refold inh 7.2.
`O=C(c1ccc(Cl)nc1)c1cccs1` gave PPC-1+TRAIL kill 3.2 and HSP90 refold inh 1.9.
Screening CCN1CCN(Cc2ccc(NC(=O)c3cc(NC(=O)c4cncc(-c5cccs5)c4)cc(OC)c3)cc2C(F)(F)F)CC1 returned C8 TRAIL sens 84.7* and HSP90 refold inh 2.3.
COc1ccc(/C=N/NS(=O)(=O)c2ccc(C)cc2)cc1OC(=O)c1ccccc1 was read as FLuc inhib CS -4.3, FLuc stim CS 1, PPC-1+TRAIL kill -2.9, C8 TRAIL sens -11.0 and HSP90 refold inh -0.3.
Cc1ccc(/C(N)=N/OC(=O)c2ccco2)cc1 was read as FLuc inhib CS 59.9*, FLuc stim CS 0.4, PPC-1+TRAIL kill -6.6, C8 TRAIL sens 38.6 and HSP90 refold inh 7.8.
CCOc1ccc2nc(/N=C/c3c(C)[nH]n(-c4ccccc4)c3=O)sc2c1 was read as FLuc inhib CS 43.3, FLuc stim CS 0.6, PPC-1+TRAIL kill 8.3, C8 TRAIL sens 39.0 and HSP90 refold inh -0.2.
COC(=O)c1ccc(CN(C)S(=O)(=O)c2cccs2)cc1 was read as C8 TRAIL sens 7.4 and HSP90 refold inh -0.9.
Screening Nc1nc2ccc(N3CCOCC3)cc2s1 returned FLuc inhib CS 66.4*, FLuc stim CS 0.3, PPC-1+TRAIL kill 17.9, C8 TRAIL sens 48.3 and HSP90 refold inh 8.3.
For COc1cc(/C=N/NC(=O)COc2ccc(C)cc2)ccc1OC(=O)c1cccs1 the results were FLuc inhib CS -5.1, FLuc stim CS 1.1, PPC-1+TRAIL kill 45.4, C8 TRAIL sens 56.5* and HSP90 refold inh -2.3.
Screening Cc1ccc(NC(=O)COC(=O)Cn2ccc(=O)[nH]c2=O)cc1C returned C8 TRAIL sens 4.2.
For Cc1cc(=O)[nH]c(-n2[nH]c(C)cc2=O)n1 the results were FLuc inhib CS -9.4, FLuc stim CS 1.1, PPC-1+TRAIL kill 13.4, C8 TRAIL sens -5.7 and HSP90 refold inh -1.7.
Screening COc1ccc(Oc2c(Cl)cnn(-c3ccc(Cl)c(Cl)c3)c2=O)cc1 returned FLuc inhib CS -3.8, FLuc stim CS 1, PPC-1+TRAIL kill 8.7, C8 TRAIL sens 88.7* and HSP90 refold inh -0.8.
`C(=Cc1cnc2ccccc2n1)c1ccc2c(c1)OCO2` gave C8 TRAIL sens 85.9*.
Cc1ccc(C(=O)O/N=C(\N)c2ccc(Br)cc2)cc1 was read as FLuc inhib CS 29.8, FLuc stim CS 0.7, PPC-1+TRAIL kill 24.5, C8 TRAIL sens 80.8* and HSP90 refold inh 2.1.
`O=C(CS(=O)(=O)c1ccccc1)c1ccc2c(c1)OCCO2` gave FLuc inhib CS 58.0*, FLuc stim CS 0.4, PPC-1+TRAIL kill 18.7, C8 TRAIL sens 5.4 and HSP90 refold inh 2.6.
Screening Cc1ccccc1S(=O)(=O)NC(=O)C1(C)CCN1C(=O)C1(c2ccccc2)CC1 (stereo not drawn) returned C8 TRAIL sens 9.6.
O=C1C=C(Nc2ccc(F)cc2)c2ccccc2C1=O was read as C8 TRAIL sens 58.3*.
For COc1cc(O)cc(/C=C/c2ccccc2)c1 the results were C8 TRAIL sens 20.9.
`CCOc1ccc2nc(NC(=O)Nc3cccs3)sc2c1` gave FLuc inhib CS 66.9*, FLuc stim CS 0.3, PPC-1+TRAIL kill 9.7, C8 TRAIL sens 46.1 and HSP90 refold inh -3.5.
N#Cc1ccc(CN2CCN(C(=O)c3ccc(S(=O)(=O)NCc4ccco4)cc3)CC2)cc1 was read as C8 TRAIL sens 9.0.
For CCCc1nnc(NC(=O)c2nc(S(=O)(=O)Cc3cccc(C)c3)ncc2Cl)s1 the results were C8 TRAIL sens 44.9 and HSP90 refold inh 0.6.
`CCCCCCCCN1C(=O)[C@H](CC(=O)NCCCCc2ccccc2)C[C@@]2(C(=O)OC)CC(C)(C)CC=C12` gave C8 TRAIL sens 11.4.
Screening O=C(c1cccc(Cl)c1)N1CCN(Cc2ccc3c(c2)OCO3)CC1 returned C8 TRAIL sens 0.7 and HSP90 refold inh 1.4.
Screening O=C(Nc1ccccn1)c1csc2c1CCCC2 returned FLuc inhib CS 43.7, FLuc stim CS 0.6, PPC-1+TRAIL kill 25.4, C8 TRAIL sens 18.5 and HSP90 refold inh -0.1.
`CC1C(=O)C(C)C(c2cccc(Br)c2)NC1c1cccc(Br)c1` (stereo not drawn) gave C8 TRAIL sens 10.1 and HSP90 refold inh -0.2.
`Cc1cc(NC(=O)c2c(-c3c(F)cccc3Cl)noc2C)no1` gave PPC-1+TRAIL kill 34.6, C8 TRAIL sens -5.3 and HSP90 refold inh 6.0.

Source: PubChem (several laboratories)
